Laboratory results taken from ChEMBL document CHEMBL1772954, “Antifungal, cytotoxic and SAR studies of a series of N-alkyl, N-aryl and N-alkylphenyl-1,4-pyrrolediones and related compounds” (Bioorg Med Chem, 2011).
Converted amounts (≈) assume the structure as drawn.

How the values were obtained:
Aspergillus flavus = experiment: Antifungal activity against Aspergillus flavus ATCC 9170; type: functional
How it was run: (§1)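 Broth microdilution per CLSI M38-A2 in RPMI-1640 with MOPS at pH 7.0. Inoculum 1-5 × 10^3 CFU/mL, with twofold compound dilutions spanning 250-0.24 µg/ml (final DMSO <1%). Plates incubated at 35 °C, moist and dark, and read when the control fungus had grown. MIC is total growth inhibition. MFC comes from subculturing clear wells in duplicate onto SDA.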

[1] = test system: Trichophyton mentagrophytes; experiment: Antifungal activity against Trichophyton mentagrophytes ATCC 9972; type: functional
How it was run: (§2)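 Dermatophytes tested by CLSI M38-A2 microdilution in MOPS-buffered RPMI-1640 at pH 7.0. Inoculum 1-5 × 10^3 CFU/mL; compounds 250 to 0.24 µg/ml in twofold steps, final DMSO <1%. Incubated at 28 °C in a moist, dark chamber and read according to control growth. MIC is the lowest concentration with complete inhibition. MFC is the lowest concentration with no growth after duplicate subculture on SDA.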

Cryptococcus neoformans = experiment: Antifungal activity against Cryptococcus neoformans ATCC 32264; type: functional
How it was run: (§3)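 CLSI M27-A3 broth microdilution in RPMI-1640 buffered to pH 7.0 with MOPS. Inoculum 1-5 × 10^3 CFU/mL. Compound twofold dilutions from 250 to 0.24 µg/ml, final DMSO <1%. Incubated at 35 °C in a moist, dark chamber and read at 48 h. MIC is the lowest concentration giving total growth inhibition. For MFC, 5 µL from clear wells was plated in duplicate on SDA; MFC is the lowest concentration with no growth.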

[2] = Cytotoxicity against human erythrocytes assessed as hemolysis by spectrometric analysis; type: cell-based, Erythrocyte
How it was run: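 Human heparinized red blood cells were washed in PBS at pH 7.0 and suspended at 4% in sterile 5% glucose. Compounds from DMSO stocks were diluted in 5% glucose to final concentrations of 250 to 0.24 µg/ml and incubated with the cells at 37 °C. Released hemoglobin was read at 540 nm. HC50 is the concentration giving 50% lysis relative to the drug-free value.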

Aspergillus niger = experiment: Antifungal activity against Aspergillus niger ATCC 9029; type: functional; how it was run: as §1
Candida tropicalis = experiment: Antifungal activity against Candida tropicalis C 131 2000; type: functional; how it was run: as §3
MCF7 = experiment: Cytotoxicity against human MCF7 cells assessed as cell growth after 2 days by sulforhodamine B assay; type: functional; details: MCF7, 48 h
How it was run: (§4)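 NCI cell lines were run by the Monks method: cells were plated with compounds from DMSO stocks and incubated 2 days at 37 °C in 5% CO2, in duplicate. Cells were fixed with cold TCA, stained with 0.4% SRB, and the bound dye was solubilized in 10 mM tris-base and read at 515 nm. The zero-day control was subtracted, and GI50 was taken from the curves.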

NCI-H460 = experiment: Cytotoxicity against human H460 cells assessed as cell growth after 2 days by sulforhodamine B assay; type: functional; details: NCI-H460, 48 h; how it was run: as §4
SF-268 = experiment: Cytotoxicity against human SF268 cells assessed as cell growth after 2 days by sulforhodamine B assay; type: functional; details: SF-268, 48 h; how it was run: as §4
Candida albicans = experiment: Antifungal activity against Candida albicans ATCC 10213; type: functional; how it was run: as §3
Aspergillus fumigatus = experiment: Antifungal activity against Aspergillus fumigatus ATCC 26934; type: functional; how it was run: as §1
Nannizzia gypsea = experiment: Antifungal activity against Microsporum gypseum C 115 2000; type: functional; how it was run: as §2
Saccharomyces cerevisiae = experiment: Antifungal activity against Saccharomyces cerevisiae ATCC 9763; type: functional; how it was run: as §3
Trichophyton rubrum = experiment: Antifungal activity against Trichophyton rubrum C 113 2000; type: functional; how it was run: as §2

MIC (Aspergillus flavus)	MIC [1]	MIC (Cryptococcus neoformans)	MIC (Aspergillus niger)	MIC (Candida tropicalis)	MIC (Candida albicans)	MIC (Aspergillus fumigatus)	MIC (Nannizzia gypsea)	SMILES	MFC (Aspergillus flavus)	MFC [1]	MFC (Cryptococcus neoformans)	HC50 [2]	MFC (Aspergillus niger)	MFC (Candida tropicalis)	GI50 (MCF7)	GI50 (NCI-H460)	GI50 (SF-268)	MFC (Candida albicans)	MFC (Aspergillus fumigatus)	MFC (Nannizzia gypsea)	also measured
15.6 µg/mL (≈ 81.8 µM)	3.9 µg/mL (≈ 20.4 µM)	7.81 µg/mL (≈ 40.9 µM)	7.81 µg/mL (≈ 40.9 µM)	15.6 µg/mL (≈ 81.8 µM)	15.6 µg/mL (≈ 81.8 µM)	15.6 µg/mL (≈ 81.8 µM)	3.9 µg/mL (≈ 20.4 µM)	O=C1C=CC(=O)N1c1ccc(F)cc1	15.6 µg/mL (≈ 81.8 µM)	7.81 µg/mL (≈ 40.9 µM)	15.6 µg/mL (≈ 81.8 µM)	> 250 µg/mL	7.81 µg/mL (≈ 40.9 µM)	15.6 µg/mL (≈ 81.8 µM)	> 10 µg/mL	> 10 µg/mL	> 10 µg/mL	15.6 µg/mL (≈ 81.8 µM)	31.2 µg/mL (≈ 163 µM)	7.81 µg/mL (≈ 40.9 µM)	MFC (Saccharomyces cerevisiae): 7.81 µg/mL (≈ 40.9 µM); MIC (Saccharomyces cerevisiae): 3.9 µg/mL (≈ 20.4 µM); MFC (Trichophyton rubrum): 7.81 µg/mL (≈ 40.9 µM); MIC (Trichophyton rubrum): 3.9 µg/mL (≈ 20.4 µM)
15.6 µg/mL (≈ 125 µM)	7.81 µg/mL (≈ 62.4 µM)	15.6 µg/mL (≈ 125 µM)	7.81 µg/mL (≈ 62.4 µM)	62.5 µg/mL (≈ 499 µM)	62.5 µg/mL (≈ 499 µM)	15.6 µg/mL (≈ 125 µM)	7.81 µg/mL (≈ 62.4 µM)	CCN1C(=O)C=CC1=O [N-ETHYLMALEIMIDE]	15.6 µg/mL (≈ 125 µM)	15.6 µg/mL (≈ 125 µM)	31.2 µg/mL (≈ 250 µM)	> 250 µg/mL	15.6 µg/mL (≈ 125 µM)	125 µg/mL (≈ 999 µM)	9.9 µg/mL (≈ 79.1 µM)	6.7 µg/mL (≈ 53.5 µM)	6.5 µg/mL (≈ 51.9 µM)	250 µg/mL (≈ 2000 µM)	31.2 µg/mL (≈ 250 µM)	7.81 µg/mL (≈ 62.4 µM)	MFC (Saccharomyces cerevisiae): 15.6 µg/mL (≈ 125 µM); MIC (Saccharomyces cerevisiae): 7.81 µg/mL (≈ 62.4 µM); MFC (Trichophyton rubrum): 3.9 µg/mL (≈ 31.2 µM); MIC (Trichophyton rubrum): 3.9 µg/mL (≈ 31.2 µM)

The remaining lines, values behind:

SMILES	MIC (Aspergillus flavus)	MIC [1]	MIC (Cryptococcus neoformans)	MIC (Aspergillus niger)	MIC (Candida tropicalis)	MIC (Candida albicans)	MIC (Aspergillus fumigatus)	MIC (Nannizzia gypsea)	MFC (Aspergillus flavus)	MFC [1]	MFC (Cryptococcus neoformans)	HC50 [2]	MFC (Aspergillus niger)	MFC (Candida tropicalis)	GI50 (MCF7)	GI50 (NCI-H460)	GI50 (SF-268)	MFC (Candida albicans)	MFC (Aspergillus fumigatus)	MFC (Nannizzia gypsea)	also measured
O=C1C=CC(=O)N1c1ccc(Cl)cc1	62.5 µg/mL (≈ 301 µM)	3.9 µg/mL (≈ 18.8 µM)	3.9 µg/mL (≈ 18.8 µM)	31.2 µg/mL (≈ 151 µM)	7.81 µg/mL (≈ 37.6 µM)	62.5 µg/mL (≈ 301 µM)	62.5 µg/mL (≈ 301 µM)	3.9 µg/mL (≈ 18.8 µM)	125 µg/mL (≈ 602 µM)	7.81 µg/mL (≈ 37.6 µM)	7.81 µg/mL (≈ 37.6 µM)	> 250 µg/mL	62.5 µg/mL (≈ 301 µM)	15.6 µg/mL (≈ 75.3 µM)	> 10 µg/mL	> 10 µg/mL	> 10 µg/mL	62.5 µg/mL (≈ 301 µM)	125 µg/mL (≈ 602 µM)	7.81 µg/mL (≈ 37.6 µM)	MFC (Saccharomyces cerevisiae): 7.81 µg/mL (≈ 37.6 µM); MIC (Saccharomyces cerevisiae): 3.9 µg/mL (≈ 18.8 µM); MFC (Trichophyton rubrum): 7.81 µg/mL (≈ 37.6 µM); MIC (Trichophyton rubrum): 3.9 µg/mL (≈ 18.8 µM)
O=C1C=CC(=O)N1c1ccc(Br)cc1	31.2 µg/mL (≈ 124 µM)	1.95 µg/mL (≈ 7.74 µM)	7.81 µg/mL (≈ 31 µM)	31.2 µg/mL (≈ 124 µM)	15.6 µg/mL (≈ 62 µM)	15.6 µg/mL (≈ 62 µM)	31.2 µg/mL (≈ 124 µM)	3.9 µg/mL (≈ 15.5 µM)	62.5 µg/mL (≈ 248 µM)	3.9 µg/mL (≈ 15.5 µM)	15.6 µg/mL (≈ 62 µM)	> 250 µg/mL	62.5 µg/mL (≈ 248 µM)	62.5 µg/mL (≈ 248 µM)	> 10 µg/mL	> 10 µg/mL	> 10 µg/mL	31.2 µg/mL (≈ 124 µM)	62.5 µg/mL (≈ 248 µM)	3.9 µg/mL (≈ 15.5 µM)	MFC (Saccharomyces cerevisiae): 15.6 µg/mL (≈ 62 µM); MIC (Saccharomyces cerevisiae): 7.81 µg/mL (≈ 31 µM); MFC (Trichophyton rubrum): 3.9 µg/mL (≈ 15.5 µM); MIC (Trichophyton rubrum): 1.95 µg/mL (≈ 7.74 µM)
O=C1C=CC(=O)N1c1ccc(I)cc1	62.5 µg/mL (≈ 209 µM)	3.9 µg/mL (≈ 13 µM)	7.81 µg/mL (≈ 26.1 µM)	62.5 µg/mL (≈ 209 µM)	31.2 µg/mL (≈ 104 µM)	31.2 µg/mL (≈ 104 µM)	62.5 µg/mL (≈ 209 µM)	3.9 µg/mL (≈ 13 µM)	125 µg/mL (≈ 418 µM)	7.81 µg/mL (≈ 26.1 µM)	15.6 µg/mL (≈ 52.3 µM)	> 250 µg/mL	125 µg/mL (≈ 418 µM)	62.5 µg/mL (≈ 209 µM)	> 10 µg/mL	> 10 µg/mL	> 10 µg/mL	62.5 µg/mL (≈ 209 µM)	125 µg/mL (≈ 418 µM)	7.81 µg/mL (≈ 26.1 µM)	MFC (Saccharomyces cerevisiae): 7.81 µg/mL (≈ 26.1 µM); MIC (Saccharomyces cerevisiae): 7.81 µg/mL (≈ 26.1 µM); MFC (Trichophyton rubrum): 7.81 µg/mL (≈ 26.1 µM); MIC (Trichophyton rubrum): 3.9 µg/mL (≈ 13 µM)
